# Assay outcomes from PubChem BioAssay.
# KDM4C inh: KDM4C (human) demethylase inhibition. GST-KDM4C 2-372, H3K9me3 peptide, LANCE TR-FRET. 96,000 tested, 0.15% active. inhibition, % at 12.5 µM. AID 720574. Q9H3R0;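 active means mean replicate inhibition above about 25%, with at least 55% of replicates also reaching it, limit read from the data, passing the limit was not always enough; inconclusive means only one of those two conditions met; inactive means neither condition met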
#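 Material: N-terminal GST-fused human GASC-1 (KDM4C) fragment, residues 2-372. Input: 10 nM enzyme. Incubation: enzyme reaction 30 min, then detection 60 min, both room temperature. Doses: one test concentration per compound. Read-out basis: inhibition from TR-FRET ratio decrease. Detection: LANCE TR-FRET, excitation 340 nm, emissions 618 and 671 nm.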
# T cruzi growth-1: blocks T. cruzi growth in NIH3T3 culture | inhibition, % at 8.34 µM | T. cruzi beta-gal in NIH3T3, GalScreen luminescence, 90 h | 77,000 tested, 5.9% active;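 active means mean inhibition above about 93%, with at least 55% of replicates each passing it, limit read from the data, passing the limit was not always enough; inconclusive means only one of those two conditions holds; inactive means neither condition holds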
# IDH1 R132H inh: blocks human IDH1 R132H reductase activity | diaphorase/resazurin fluorescence, 60 min | inhibition, % at 10 µM | 70,000 tested, 0.18% active | AID 624101; in the data active means inhibition above about 34%; inconclusive means no clear call, values can overlap the other calls; inactive means below about 11%
# Target sequence (O75874 whole entry R132H): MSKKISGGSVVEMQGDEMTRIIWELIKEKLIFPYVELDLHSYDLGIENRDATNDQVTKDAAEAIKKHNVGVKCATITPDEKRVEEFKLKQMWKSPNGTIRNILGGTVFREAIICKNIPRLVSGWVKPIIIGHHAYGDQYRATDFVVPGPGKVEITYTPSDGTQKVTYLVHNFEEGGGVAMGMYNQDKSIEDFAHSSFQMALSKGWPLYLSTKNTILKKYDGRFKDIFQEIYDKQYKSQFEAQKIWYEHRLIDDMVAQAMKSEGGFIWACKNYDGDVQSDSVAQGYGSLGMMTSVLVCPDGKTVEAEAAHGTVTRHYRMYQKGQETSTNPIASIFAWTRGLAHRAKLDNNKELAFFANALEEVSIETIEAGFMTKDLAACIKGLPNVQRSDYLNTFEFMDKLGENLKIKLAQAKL
# T cruzi growth-2: blocks T. cruzi growth in NIH3T3 host cells; shares compounds with T cruzi growth-1; T. cruzi beta-gal in NIH3T3, GalScreen luminescence, 90 h; inhibition, % at 8.35 µM; 5,600 tested, 72% active; AID 651739;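 active means mean replicate inhibition above about 95% and at least 55% of replicates individually reaching it, limit read from the data; inconclusive means only one of the two criteria is met; inactive means neither criterion is met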
# T cruzi growth-3: Trypanosoma cruzi proliferation inhibition; shares compounds with T cruzi growth-1; T. cruzi beta-gal in NIH3T3, GalScreen luminescence, 90 h; inhibition, % at 2.09 µM; 5,600 tested, 21% active; AID 651740;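 active means mean inhibition above about 95%, with at least 55% of replicates also reaching it, limit read from the data; inconclusive means meets just one of the two conditions; inactive means meets neither condition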
# 3T3 cytotox: NIH/3T3 (mouse) viability loss; 5,600 tested, 14% active; cytotoxicity (signal decrease), % at 8.35 µM; shares compounds with T cruzi growth-1; NIH/3T3 viability, CellTiter-Glo ATP luminescence, 90 h;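 active means mean signal decrease across replicates above about 35% based on untreated-well scatter, with enough replicates individually passing, limit read from the data; inconclusive means no rule stated though some were filed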
# 3T3 cytotox 2: cytotoxicity in mouse NIH/3T3 fibroblasts. shares compounds with T cruzi growth-1. NIH/3T3 viability, CellTiter-Glo ATP luminescence, 90 h. inhibition, % at 24.9 µM. 5,600 tested, 56% active. AID 651744;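 active means mean loss of cell viability signal at or above a set limit, and enough replicates individually reaching it; inconclusive means meets only the mean limit or only the replicate share; inactive means meets neither condition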
# A number is an active result; . = inactive; ? = inconclusive; / = no result given; ! = a repeat was not active. Shown is part of a subset that was picked to be rich in hits.
SMILES,KDM4C inh,T cruzi growth-1,IDH1 R132H inh,T cruzi growth-2,T cruzi growth-3,3T3 cytotox,3T3 cytotox 2
C[C@@H]1CN([C@@H](C)CO)S(=O)(=O)c2ccc(-c3ccc(C#N)cc3)cc2O[C@H]1CN(C)C(=O)Nc1cc(F)ccc1F,.,.,/,/,/,/,/
Cc1ccc(S(=O)(=O)N(C)C[C@@H]2Oc3ncc(C#CCC(C)C)cc3C(=O)N([C@H](C)CO)C[C@@H]2C)cc1,.,105,.,105,.,.,64
COc1cccc(S(=O)(=O)Nc2ccc3c(c2)OC[C@@H](C)N(Cc2cc(F)ccc2F)C[C@@H](C)[C@H](OC)CN(C)C3=O)c1,.,102,.,107,.,.,.
C/C=C/c1ccc([C@@H]2[C@@H](CO)N[C@@H]2CN(C)S(=O)(=O)c2ccccc2)cc1,.,.,/,/,/,/,/
C[C@@H]1CCCCO[C@@H](CN(C)Cc2ccccc2)[C@H](C)CN([C@H](C)CO)C(=O)c2cc(NC(=O)c3ccncc3)ccc2O1,.,?,/,.,.,.,.
COc1ccccc1NC(=O)N[C@H]1CC[C@H](CCn2cc(-c3ccccc3OC)nn2)O[C@@H]1CO,/,149,.,.,.,.,?
C[C@@H]1CN([C@H](C)CO)S(=O)(=O)c2ccc(C#Cc3cccc(F)c3)cc2O[C@@H]1CN(C)S(=O)(=O)c1ccccc1F,.,104,.,102,113,.,40
Cc1ccc(-c2cnc3c(c2)C(=O)N([C@@H](C)CO)C[C@@H](C)[C@H](CN(C)CC2CCCCC2)O3)cc1,.,110,/,95,.,.,104
O=C(O)c1cccc(NC(=O)C2(c3ccccc3)CCN(S(=O)(=O)c3ccccc3)CC2)c1,/,/,.,/,/,/,/
C[C@H](CO)N1C[C@H](C)[C@H](CN(C)C(=O)Nc2cccc3ccccc23)Oc2ncc(-c3cccc(F)c3)cc2C1=O,.,/,.,/,/,/,/
C[C@H]1CN([C@@H](C)CO)C(=O)c2cccc(NC(=O)CCCCCC(=O)Nc3ccccc3N)c2O[C@H]1CN(C)S(=O)(=O)c1ccc(Cl)cc1,.,101,/,106,.,.,.
CN1C(=O)c2cc(NC(=O)Cc3cccs3)ccc2OC[C@@H]2O[C@@H](CC(=O)N[C@@H]3CCN(Cc4ccccc4)C3)CC[C@@H]21,.,.,/,/,/,/,/
C[C@@H]1CCCCO[C@@H](CN(C)C(=O)Nc2ccc3c(c2)OCO3)[C@H](C)CN([C@@H](C)CO)C(=O)c2cc(NC(=O)NC3CCCCC3)ccc2O1,.,.,/,/,/,/,/
NC(=O)C1(N2CCCCC2)CCN(CC(=O)Nc2ccc(Br)cc2)CC1,/,/,.,/,/,/,/
O=C(c1cccc(F)c1)N1CCCCN2[C@H](C1)[C@H](c1ccc(-c3ccc(F)cc3)cc1)[C@@H]2CO,/,.,/,/,/,/,/
N#C[C@@H]1[C@@H](c2ccc(C#Cc3ccccc3F)cc2)[C@H](CO)N1C(=O)C1CC1,.,104,/,103,.,.,.
CCc1cccc(NC(=O)CSc2c(C)n[nH]c2C)c1,/,/,.,/,/,/,/
O=C(Nc1ccc2c(c1)[C@H]1C[C@@H](CC(=O)N3CCc4ccccc4C3)O[C@@H](CO)[C@H]1O2)Nc1ccccc1F,.,/,.,/,/,/,/
C[C@@H]1CCCCO[C@@H](CN(C)CC2CCCCC2)[C@@H](C)CN([C@@H](C)CO)C(=O)c2cc(NC(=O)Nc3ccccc3)ccc2O1,.,125,.,104,.,.,103
C[C@H](CO)N1C[C@H](C)[C@@H](CN(C)Cc2ccncc2)OCCCC[C@H](C)Oc2ccc(NC(=O)Nc3cccc4ccccc34)cc2C1=O,.,.,.,/,/,/,/
Nc1nc(SCC(=O)c2ccc(-c3ccccc3)cc2)n[nH]1,/,/,.,/,/,/,/
C[C@@H]1CCCCO[C@@H](CN(C)S(=O)(=O)c2cccs2)[C@H](C)CN([C@@H](C)CO)C(=O)c2cc(NS(=O)(=O)c3ccc(Cl)cc3)ccc2O1,.,96,.,98,.,.,.
COc1cccc(-c2cc(C(F)(F)F)n3nc(C(=O)Nc4c(C#N)cnn4C)cc3n2)c1,/,/,.,/,/,/,/
COc1ccc(OC)c(NC(=O)Cn2cnc3sc(C)c(-c4ccccc4)c3c2=O)c1,/,/,.,/,/,/,/
C[C@H]1CN([C@@H](C)CO)S(=O)(=O)c2ccc(C#CC3CC3)cc2O[C@@H]1CN(C)C(=O)Nc1cc(F)ccc1F,.,111,.,108,.,39,36
SMILES,KDM4C inh,T cruzi growth-1,IDH1 R132H inh,T cruzi growth-2,T cruzi growth-3,3T3 cytotox,3T3 cytotox 2
C[C@H]1CN([C@@H](C)CO)C(=O)Cc2cc(NC(=O)Cc3ccccc3)ccc2O[C@@H]1CN(C)Cc1ccc(-c2ccccc2)cc1,.,107,.,113,.,.,73
Cc1ccccc1-c1ccc2c(c1)O[C@@H](CN(C)C(=O)Nc1ccc(C(F)(F)F)cc1)[C@@H](C)CN([C@@H](C)CO)S2(=O)=O,.,.,.,/,/,/,/
Cc1cc(C)nc(SCC(=O)N2CCN(c3nnc(-c4ccccc4)c4ccccc34)CC2)n1,/,/,.,/,/,/,/
C[C@H]1CN([C@@H](C)CO)S(=O)(=O)c2ccc(-c3ccncc3)cc2O[C@@H]1CN(C)Cc1ccccn1,.,117.4,/,102.9,99.5,.,85.5
CS(=O)(=O)N(CC(=O)Nc1cccc(Cl)c1Cl)c1ccc(F)c(Cl)c1,/,/,.,/,/,/,/
O=C(C[C@@H]1CC[C@H]2[C@@H](COC[C@@H](O)CN2Cc2cc(F)ccc2F)O1)N[C@H]1CCN(Cc2ccccc2)C1,.,.,/,/,/,/,/
O=C(CS(=O)(=O)c1ccc2ccccc2c1)c1cc2ccccc2oc1=O,/,/,.,/,/,/,/
COc1ccc(CN(C)C[C@@H]2Oc3ccc(NS(=O)(=O)c4ccc(C)cc4)cc3CC(=O)N([C@@H](C)CO)C[C@H]2C)cc1,.,/,.,/,/,/,/
CN(C)C(=O)[C@H]1[C@H](CO)[C@H]2Cn3c(cccc3=O)[C@@H]1N2C(=O)c1ccc(F)cc1,.,185,/,.,.,.,.
C[C@@H]1CN([C@H](C)CO)S(=O)(=O)c2ccc(C3=CCCC3)cc2O[C@@H]1CN(C)Cc1ccccc1F,.,103,.,99,105,.,107
CN1C(=O)c2cc(NC(=O)Cc3cccs3)ccc2OC[C@H]2O[C@@H](CC(=O)N[C@@H]3CCN(Cc4ccccc4)C3)CC[C@H]21,.,.,/,/,/,/,/
C[C@@H]1CCCCO[C@H](CN(C)Cc2ccncc2)[C@H](C)CN([C@@H](C)CO)C(=O)c2cc(NS(C)(=O)=O)ccc2O1,.,104,.,.,.,.,.
COc1ccc(-n2c(SCC(=O)Nc3ccc(F)cc3F)nnc2-c2ccco2)cc1,/,/,.,/,/,/,/
N#C[C@H]1[C@@H](c2ccc(C#CC3CCCCC3)cc2)[C@@H](CO)N1S(=O)(=O)c1ccccc1,.,.,.,/,/,/,/
Cc1ccc(-c2cnc3c(c2)C(=O)N([C@H](C)CO)C[C@H](C)[C@H](CN(C)Cc2ccccc2F)O3)cc1,.,.,.,/,/,/,/
CCC(C)C(OC1OC(C)C(O)C(O)C1O)C(C)C(=O)C(C)/C=C(\C)CC(C)C(O)C(C)C(=O)O (centres undefined),/,/,.,/,/,/,/
Cc1ccc([N+](=O)[O-])cc1NC(=O)Cn1cnc2ccccc2c1=O,/,/,.,/,/,/,/
